# Source: PubChem (several laboratories)
# GC-B act = human GC-B receptor activators, primary screen, HEK293 GC-B cells, cGMP TR-FRET, EC30 CNP. activation, % at 10 µM. 370,000 tested, 0.11% active. 0% at EC30 CNP, 100% saturating CNP. Atrial natriuretic peptide receptor 2 (Homo sapiens), P20594;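 active means activation at 10 µM reaching about 35% in either raw or pattern-adjusted values, limit read from the data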
# Target sequence (P20594 whole entry, looked up): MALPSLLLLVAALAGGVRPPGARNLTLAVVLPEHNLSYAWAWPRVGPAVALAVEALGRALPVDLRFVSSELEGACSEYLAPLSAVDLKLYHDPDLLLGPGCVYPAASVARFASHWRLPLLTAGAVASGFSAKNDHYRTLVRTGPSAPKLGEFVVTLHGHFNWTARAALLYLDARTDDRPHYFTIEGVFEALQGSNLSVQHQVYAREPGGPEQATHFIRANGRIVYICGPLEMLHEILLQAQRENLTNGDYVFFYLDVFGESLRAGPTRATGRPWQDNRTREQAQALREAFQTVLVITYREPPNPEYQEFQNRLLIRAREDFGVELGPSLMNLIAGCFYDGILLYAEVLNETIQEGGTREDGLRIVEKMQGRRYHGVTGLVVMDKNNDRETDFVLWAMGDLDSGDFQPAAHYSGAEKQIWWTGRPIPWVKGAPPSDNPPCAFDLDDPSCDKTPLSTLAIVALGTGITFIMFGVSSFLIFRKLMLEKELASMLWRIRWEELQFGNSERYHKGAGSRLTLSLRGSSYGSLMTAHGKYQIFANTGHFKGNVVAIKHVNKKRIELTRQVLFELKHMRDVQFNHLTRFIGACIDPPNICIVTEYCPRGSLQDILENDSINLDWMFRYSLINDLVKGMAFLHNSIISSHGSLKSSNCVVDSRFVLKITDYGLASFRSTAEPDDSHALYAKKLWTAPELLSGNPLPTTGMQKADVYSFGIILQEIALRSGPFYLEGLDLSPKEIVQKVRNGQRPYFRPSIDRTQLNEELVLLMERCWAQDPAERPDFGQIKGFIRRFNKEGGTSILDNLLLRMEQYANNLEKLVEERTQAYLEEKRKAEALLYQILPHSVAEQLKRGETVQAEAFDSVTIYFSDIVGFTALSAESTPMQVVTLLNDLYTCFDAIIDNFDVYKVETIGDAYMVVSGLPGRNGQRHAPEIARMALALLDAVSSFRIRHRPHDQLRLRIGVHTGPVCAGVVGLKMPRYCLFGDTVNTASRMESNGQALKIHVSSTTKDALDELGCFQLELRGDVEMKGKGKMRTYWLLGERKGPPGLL
# SKN-1 inh = suppressors of acrylamide-induced Pgst-4::GFP reporter in worms, primary screen, SKN-1 inhibitor project, whole organism, uHTS, GFP/RFP fluorescence ratio, strain VP596; C. elegans VP596 Pgst-4::GFP/RFP ratio, 24 h; inhibition, % at 21.8 µM; 360,000 tested, 0.49% active; AID 624304, 2012;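 active means interference check ratio from 0.5 to 1.5 plus GFP to RFP signal ratio inhibition reaching or exceeding a fixed threshold, cut at about 30% in these data, passing the limit was not always enough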
# NPR1 activator = GC-A stimulated cGMP production enhancers – HEK293 GC-A cells, cGMP TR-FRET, EC30 ANP, primary screen; Atrial natriuretic peptide receptor 1 (Homo sapiens), P16066; 0% at EC30 ANP, 100% saturating ANP; activation, % at 10 µM; 370,000 tested, 0.14% active; AID 1671463, 2021; in the data active means activation above about 40%
# MT1-MMP act inh = blockers of MT1-MMP proenzyme processing, primary screen, HT1080 RFP-PRO-GFP cells, GFP/RFP fluorescence | Matrix metalloproteinase-14 (Homo sapiens), P50281 | GFP/RFP ratio fluorescence, overnight; percent of plate control window, DMSO zero | GFP/RFP ratio change, % at 20 µM | 360,000 tested, 0.061% active | AID 651647, 2012;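 active means GFP/RFP ratio change of at least 30% with cell ATP level not reduced by more than half and red fluorescence within 50% of control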
#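 Assay system: HT1080 RFP-PRO-GFP cells. Benchmarks: DMSO vehicle wells and RFP-L50D-GFP reporter cell wells. Times: overnight cell settling, then overnight compound exposure, 37 °C, 5% CO2. Compound: 20 µM single dose, 1% DMSO. Read-out basis: GFP/RFP fluorescence ratio.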
# Tb MetRS inh = T. brucei MetRS inhibitors, primary screen, biochemical, luminescence | AID 624268, 2012 | inhibition, % at 11.9 µM | purified T. brucei MetRS, ATP depletion, Kinase-Glo luminescence | methionyl-tRNA synthetase (Trypanosoma brucei brucei) | 360,000 tested, 0.4% active;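 active means inhibition above a per-plate cutoff of the control wells' mean inhibition plus 3 SD, cut at about 5.5% in these data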;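 further: 0% = DMSO wells median and 100% = median of wells with control inhibitor compound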
#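 Material – parasite MetRS enzyme · Medium – HEPES-MgCl2-KCl buffer plus DTT, spermine, BSA, pyrophosphatase · Reagent – ATP, methionine and E. coli bulk tRNA substrates · Times – 15 min enzyme-compound preincubation, 2 h reaction, 10 min detection, 25 °C · Measured by – luminescence of leftover ATP · Evaluation – percent inhibition relative to median high and low control wells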
# A1 inh = caspase 3/7 activation in MEF A1-2A-BIM cells, primary screen, A1 inhibitor project, cell-based, luminescence, HTS. Caspase-Glo 3/7 luminescence, 3 h; percent of clofoctol response, vehicle zero. 330,000 tested, 0.066% active. caspase activation, % (concentration not given with the values). AID 2462, 2010;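 active means over half of replicate activation scores above 10%, or exactly half above 10 with the replicate mean above 10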
# Tb MetRS conf = T. brucei MetRS inhibitors, confirmation, biochemical, luminescence; shares compounds with Tb MetRS inh; T. brucei MetRS enzyme, luminescence (ATP depletion); inhibition, % at 11.9 µM; 1,400 tested, 93% active; in the data active means inhibition above about 7%
# Jurkat tox = Jurkat T cell cytotoxicity, cytotoxicity control for T. brucei MetRS inhibitor project, luminescence, high throughput. shares compounds with Tb MetRS inh. Jurkat cells viability, ATP luminescence. inhibition, % at 8.3 µM. 1,400 tested, 12% active. AID 624413, 2012; in the data active means inhibition above about 15%;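 further: 0% = vehicle and 100% = reference inhibitor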
# Tb MetRS inh FP = T. brucei MetRS inhibitors, orthogonal assay for T. brucei MetRS inhibitor project, biochemical, fluorescence polarization; shares compounds with Tb MetRS inh; 1,400 tested, 44% active; inhibition, % at 11.9 µM; purified T. brucei MetRS; AID 651607, 2012; in the data active means inhibition above about 17%;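 further: 0% = vehicle wells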
# Active calls of the source: *; · = no result given. In the library only some 1.1% were active in any assay of this set; here they are far more common.
SMILES,GC-B act,SKN-1 inh,NPR1 activator,MT1-MMP act inh,Tb MetRS inh,A1 inh,Tb MetRS conf,Jurkat tox,Tb MetRS inh FP
COc1ccc(CNC(=O)CSc2nc3ccc(C)cc3[nH]2)cc1,2,7,-3,1,29*,1,48*,-2,21*
Cc1ccc(C)c(C(=O)OCC(=O)Nc2cccc(S(=O)(=O)NC3=NCCCCC3)c2)c1,-2,1,4,-2,0,1,·,·,·
N#CC(C#N)=NNc1ccc2cn[nH]c2c1,2,-2,1,-5,9.9*,·,24*,30*,54*
Cc1cc(N2CCOc3ccccc32)nc2ccccc12,-7,·,-11,·,·,·,·,·,·
Cc1cnn(-c2ccccc2)c1NC(=O)COCc1ccccc1,0,·,2,·,·,·,·,·,·
Clc1ccc(/C(Cc2nc3ccccc3[nH]2)=N\Nc2ccccc2)cc1,-13,7,-12,-3,8.6*,-1,32*,4,17*
COc1ccccc1CNC(=O)NCCCN1CCN(c2ccc(F)cc2)CC1,-7,·,3,·,·,·,·,·,·
C=CCn1c(COc2ccccc2F)nnc1SCC(=O)c1c[nH]c2ccccc12,-8,11,-8,-1,13*,0,17*,2,7
O=C(C1=C[C@@H](c2csc3ccccc23)C[C@@H](OCCCCO)O1)N1CCN(Cc2ccc3c(c2)OCO3)CC1,-3,6,-4,-5,12*,0,48*,1,27*
O=C(Nc1ccc(Nc2ccccc2)cc1)c1ccc(Cl)cc1,-4,12,7,1,0,0,·,·,·
Cc1ccc(Cn2nc(C)c(C(=O)NCC(c3cccs3)N3CCOCC3)c2Cl)cc1 (stereo not drawn),2,0,6,5,0,0,·,·,·
C[C@H]1CN([C@@H](C)CO)C(=O)Cc2cc(NC(=O)Nc3ccccc3)ccc2O[C@H]1CN(C)Cc1ccccc1,1,-2,1,2,9.5*,·,31*,4,20*
CC1CCCN(CCCOc2ccc(Cl)cc2Br)C1 (stereo not drawn),-1,12,1,-6,11*,-1,23*,9,4
CCn1ncc(Br)c1C(=O)Nc1ccc(F)cc1F,2,3,-4,0,-2,0,·,·,·
CCOC(=O)C1CCN(C(=O)C(C)(C)NC(=O)Nc2ccc3c(c2)CCC3)CC1,-6,·,2,·,·,·,·,·,·
O=C(COc1ccccc1)NS(=O)(=O)c1ccc(Cl)cc1,0,-1,2,3,0,0,·,·,·
Cn1cc(CN2CCCC(C(=O)Nc3cccc(-n4cccn4)c3)C2)cn1 (stereo not drawn),0,-8,1,1,0,-1,·,·,·
Cc1ccccc1NC(=O)c1ccc(N/N=C/c2ccccc2O)c([N+](=O)[O-])c1,3,9,-3,4,-1,2,·,·,·
O=C(Cn1nnc2ccccc2c1=O)NCCc1ccc(Cl)cc1Cl,-2,-7,2,-1,6.5*,0,34*,4,10
Cc1nccn1CC(O)COc1ccc(Cl)cc1Cl (stereo not drawn),0,-10,4,3,9.5*,0,11*,8,-2
COc1ccc(NC(=O)CSc2ncnc3scc(-c4ccc(C)cc4)c23)cc1OC,1,·,3,·,·,·,·,·,·
COc1ccc(N2CCC(CNC(=O)Nc3ccc(Cl)cc3)C2)cc1 (stereo not drawn),0,17,3,-1,14*,1,29*,11,25*
COC(=O)[C@]12C=CCN1[C@H](c1ccccc1)c1c(c3ccccc3n1S(=O)(=O)c1ccc(C)cc1)C2,-1,·,-2,·,·,·,·,·,·
O=C(CN1CCCc2ccccc21)Nc1cccc(S(=O)(=O)N2CCOCC2)c1,3,11,1,-15,6.7*,·,12*,4,12
CCO[C@H]1OC(C(=O)NCc2nc3ccccc3[nH]2)=C[C@@H](C)[C@@H]1CCCO,0,-3,2,3,2,1,·,·,·
SMILES,GC-B act,SKN-1 inh,NPR1 activator,MT1-MMP act inh,Tb MetRS inh,A1 inh,Tb MetRS conf,Jurkat tox,Tb MetRS inh FP
CCC[C@H]1[C@@H](O)CC[C@@]23CCCN2C(=O)CCC[C@@H]13,-2,·,-1,·,·,·,·,·,·
COc1ccc(CCNC(=O)CCc2nc3ccccc3[nH]2)cc1OC,5,2,-1,3,8.3*,1,11*,2,6
CC(C(=O)Nc1cccc([N+](=O)[O-])c1)n1nnc2ccccc21 (stereo not drawn),-2,-16,-1,-1,20*,0,31*,5,10
Cc1cc(N2CCN(C(=O)Oc3ccc(-c4ccccc4)cc3)CC2)c2ccccc2n1,2,·,-2,·,·,·,·,·,·
O=C(NCC(c1ccccc1)c1ccccc1)[C@H](Cc1ccccc1)NC1(C(=O)NC2CCCCC2)CCOCC1,-21,·,-18,·,·,·,·,·,·
COc1ccc(NC(=O)c2cc(-c3ccco3)on2)cc1,0,16,-1,3,0,·,·,·,·
CCCc1ccc(-c2c(C)sc(N)c2C#N)cc1,1,4,-6,-9,27*,2,17*,11,8
CC(C)(C)C(=O)OC12CCCN(C1)/C(=C/c1ccc(Cl)cc1)C2 (stereo not drawn),4,·,4,·,·,·,·,·,·
